How the values were obtained:
Conditions in all cases: stereoisomer not certain
OR1A1 (Homo sapiens) = molecular target: T1, OR1A1 (Homo sapiens) (UniProt Q9P1Q5)
T1 sequence (whole entry): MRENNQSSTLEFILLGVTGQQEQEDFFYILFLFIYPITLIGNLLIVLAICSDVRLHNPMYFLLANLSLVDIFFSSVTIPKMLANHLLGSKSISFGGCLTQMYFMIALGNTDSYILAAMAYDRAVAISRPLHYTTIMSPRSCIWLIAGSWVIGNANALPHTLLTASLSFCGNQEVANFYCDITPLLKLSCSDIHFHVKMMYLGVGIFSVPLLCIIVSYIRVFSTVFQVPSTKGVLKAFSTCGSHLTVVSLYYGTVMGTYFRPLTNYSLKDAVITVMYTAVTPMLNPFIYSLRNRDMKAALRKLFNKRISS
Summary of the method: (§1)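 Whether a receptor–molecule pair is responsive (active) rests on the original authors' judgment that its measured signal was statistically different from baseline. Pairs without that judgment are non-responsive (inactive). Sources used varied assay methods, commonly transient luciferase assays in mammalian cell lines.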

OR13G1 (Homo sapiens) = OR13G1 (Homo sapiens) (UniProt Q8NGZ3)
Chain of OR13G1 (Homo sapiens) (Q8NGZ3 whole entry): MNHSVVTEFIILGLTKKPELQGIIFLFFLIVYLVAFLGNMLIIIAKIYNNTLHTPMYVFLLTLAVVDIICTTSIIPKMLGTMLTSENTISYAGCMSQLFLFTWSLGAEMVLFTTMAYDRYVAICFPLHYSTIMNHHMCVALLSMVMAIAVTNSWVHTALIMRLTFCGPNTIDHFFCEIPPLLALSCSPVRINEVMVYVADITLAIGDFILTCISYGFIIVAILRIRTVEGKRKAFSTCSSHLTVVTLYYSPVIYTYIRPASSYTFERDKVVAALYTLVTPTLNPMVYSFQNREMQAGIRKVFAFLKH
Summary of the method: as §1

OR13H1 (Homo sapiens) = OR13H1 (Homo sapiens) (UniProt Q8NG92)
Chain of OR13H1 (Homo sapiens) (Q8NG92 whole entry): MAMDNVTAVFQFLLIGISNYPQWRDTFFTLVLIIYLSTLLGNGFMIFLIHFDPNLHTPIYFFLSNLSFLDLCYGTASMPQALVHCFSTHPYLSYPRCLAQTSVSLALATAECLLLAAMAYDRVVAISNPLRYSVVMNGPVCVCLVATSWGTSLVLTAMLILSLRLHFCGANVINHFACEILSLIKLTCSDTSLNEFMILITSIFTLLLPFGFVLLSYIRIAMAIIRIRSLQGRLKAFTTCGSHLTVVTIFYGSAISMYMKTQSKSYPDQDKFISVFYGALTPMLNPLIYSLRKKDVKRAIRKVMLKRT
Summary of the method: as §1

OR13J1 (Homo sapiens) = OR13J1 (Homo sapiens) (UniProt Q8NGT2)
Chain of OR13J1 (Homo sapiens) (Q8NGT2 whole entry): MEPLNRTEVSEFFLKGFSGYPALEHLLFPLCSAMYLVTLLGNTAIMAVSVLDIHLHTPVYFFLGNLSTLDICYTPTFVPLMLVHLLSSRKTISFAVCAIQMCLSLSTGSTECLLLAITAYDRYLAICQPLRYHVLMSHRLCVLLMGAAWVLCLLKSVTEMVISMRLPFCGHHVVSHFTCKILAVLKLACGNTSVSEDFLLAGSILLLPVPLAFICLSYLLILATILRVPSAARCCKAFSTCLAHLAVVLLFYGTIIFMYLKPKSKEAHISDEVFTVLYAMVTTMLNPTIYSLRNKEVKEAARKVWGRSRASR
Summary of the method: as §1

OR14A16 (Homo sapiens) = OR14A16 (Homo sapiens) (UniProt Q8NHC5)
Chain of OR14A16 (Homo sapiens) (Q8NHC5 whole entry): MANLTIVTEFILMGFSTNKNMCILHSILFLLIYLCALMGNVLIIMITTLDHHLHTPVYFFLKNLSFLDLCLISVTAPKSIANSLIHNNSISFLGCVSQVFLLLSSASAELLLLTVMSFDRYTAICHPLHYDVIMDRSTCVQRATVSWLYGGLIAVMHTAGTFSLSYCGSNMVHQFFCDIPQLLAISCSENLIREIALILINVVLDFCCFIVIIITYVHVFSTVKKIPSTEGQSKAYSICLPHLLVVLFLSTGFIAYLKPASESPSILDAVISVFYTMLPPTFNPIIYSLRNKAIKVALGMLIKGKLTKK
Summary of the method: as §1

OR14A2 (Homo sapiens) = OR14A2 (Homo sapiens) (UniProt Q96R54)
Chain of OR14A2 (Homo sapiens) (Q96R54 whole entry): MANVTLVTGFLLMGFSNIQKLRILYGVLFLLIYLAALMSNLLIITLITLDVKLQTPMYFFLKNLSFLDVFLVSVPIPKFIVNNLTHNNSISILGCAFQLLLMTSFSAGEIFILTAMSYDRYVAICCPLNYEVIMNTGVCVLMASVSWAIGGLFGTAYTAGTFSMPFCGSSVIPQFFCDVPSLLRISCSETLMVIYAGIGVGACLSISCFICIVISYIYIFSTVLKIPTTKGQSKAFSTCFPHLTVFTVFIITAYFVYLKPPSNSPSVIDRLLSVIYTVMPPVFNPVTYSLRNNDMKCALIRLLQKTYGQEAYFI
Summary of the method: as §1

OR14C36 (Homo sapiens) = OR14C36 (Homo sapiens) (UniProt Q8NHC7)
Chain of OR14C36 (Homo sapiens) (Q8NHC7 whole entry): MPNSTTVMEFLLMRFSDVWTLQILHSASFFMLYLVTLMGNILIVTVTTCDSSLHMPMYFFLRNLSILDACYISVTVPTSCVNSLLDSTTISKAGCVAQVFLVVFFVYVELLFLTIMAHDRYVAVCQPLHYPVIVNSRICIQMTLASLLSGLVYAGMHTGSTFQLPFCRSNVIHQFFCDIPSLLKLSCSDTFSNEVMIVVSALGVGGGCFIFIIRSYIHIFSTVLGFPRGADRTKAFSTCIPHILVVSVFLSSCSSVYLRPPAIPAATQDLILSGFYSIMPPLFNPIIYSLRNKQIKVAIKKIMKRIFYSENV
Summary of the method: as §1

OR14I1 (Homo sapiens) = OR14I1 (Homo sapiens) (UniProt A6ND48)
Chain of OR14I1 (Homo sapiens) (A6ND48 whole entry): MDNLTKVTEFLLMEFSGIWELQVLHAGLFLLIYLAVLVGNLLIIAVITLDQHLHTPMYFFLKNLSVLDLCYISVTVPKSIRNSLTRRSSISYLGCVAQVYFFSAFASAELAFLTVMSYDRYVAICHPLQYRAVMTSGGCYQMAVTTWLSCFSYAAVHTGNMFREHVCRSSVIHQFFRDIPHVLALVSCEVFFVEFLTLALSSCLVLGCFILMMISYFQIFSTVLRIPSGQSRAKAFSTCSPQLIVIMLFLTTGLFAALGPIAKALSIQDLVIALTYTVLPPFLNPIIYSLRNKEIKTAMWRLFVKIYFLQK
Summary of the method: as §1

OR14J1 (Homo sapiens) = OR14J1 (Homo sapiens) (UniProt Q9UGF5)
Chain of OR14J1 (Homo sapiens) (Q9UGF5 whole entry): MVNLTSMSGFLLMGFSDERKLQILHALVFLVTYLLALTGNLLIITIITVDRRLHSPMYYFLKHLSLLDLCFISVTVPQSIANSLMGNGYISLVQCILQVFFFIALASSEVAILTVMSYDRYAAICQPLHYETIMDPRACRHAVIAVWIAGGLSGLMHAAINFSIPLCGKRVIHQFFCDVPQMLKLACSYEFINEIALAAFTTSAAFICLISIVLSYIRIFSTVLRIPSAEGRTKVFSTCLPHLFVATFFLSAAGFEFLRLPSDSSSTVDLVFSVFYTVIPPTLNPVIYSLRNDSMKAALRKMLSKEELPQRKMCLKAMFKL
Summary of the method: as §1

OR14K1 (Homo sapiens) = OR14K1 (Homo sapiens) (UniProt Q8NGZ2)
Chain of OR14K1 (Homo sapiens) (Q8NGZ2 whole entry): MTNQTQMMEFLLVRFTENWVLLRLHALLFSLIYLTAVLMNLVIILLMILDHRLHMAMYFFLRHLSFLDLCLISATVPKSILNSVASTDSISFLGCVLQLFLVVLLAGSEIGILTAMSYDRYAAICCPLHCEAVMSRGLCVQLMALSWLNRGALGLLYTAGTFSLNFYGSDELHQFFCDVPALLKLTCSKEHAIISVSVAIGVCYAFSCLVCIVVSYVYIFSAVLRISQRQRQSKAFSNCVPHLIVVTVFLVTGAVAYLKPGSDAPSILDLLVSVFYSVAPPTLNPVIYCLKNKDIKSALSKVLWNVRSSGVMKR
Summary of the method: as §1
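Note: active if original authors judged signal statistically different from baseline.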

## O=C([O-])Cc1ccccc1
OR1A1 (Homo sapiens)
  odorant receptor agonist call: inactive

## CC(C=O)Cc1ccc2c(c1)OCO2 (centres undefined)
OR1A1 (Homo sapiens)
  odorant receptor agonist call: active

## CCC(Br)C(=O)O (centres undefined)
OR1A1 (Homo sapiens)
  odorant receptor agonist call: inactive

## ClC=CCl
OR1A1 (Homo sapiens)
  odorant receptor agonist call: inactive

## C=CCSSCC=C
OR1A1 (Homo sapiens)
  odorant receptor agonist call: inactive

## O=c1cc(O)c2ccccc2o1
OR1A1 (Homo sapiens)
  odorant receptor agonist call: inactive

## O=C(O)Cc1ccccc1
OR1A1 (Homo sapiens)
  odorant receptor agonist call: inactive

## CCCCC(Br)C(=O)O (centres undefined)
OR1A1 (Homo sapiens)
  odorant receptor agonist call: inactive

## COc1ccc(C=O)cc1
OR1A1 (Homo sapiens)
  odorant receptor agonist call: inactive

## Cc1ccc(O)c(C)c1
OR1A1 (Homo sapiens)
  odorant receptor agonist call: inactive

## Cc1c([N+](=O)[O-])c(C)c([N+](=O)[O-])c(C(C)(C)C)c1[N+](=O)[O-]
OR13G1 (Homo sapiens)
  odorant receptor agonist call: inactive
OR13H1 (Homo sapiens)
  odorant receptor agonist call: inactive
OR13J1 (Homo sapiens)
  odorant receptor agonist call: inactive
OR14A16 (Homo sapiens)
  odorant receptor agonist call: inactive
OR14A2 (Homo sapiens)
  odorant receptor agonist call: inactive
OR14C36 (Homo sapiens)
  odorant receptor agonist call: inactive
OR14I1 (Homo sapiens)
  odorant receptor agonist call: inactive
OR14J1 (Homo sapiens)
  odorant receptor agonist call: inactive
OR14K1 (Homo sapiens)
  odorant receptor agonist call: inactive
OR1A1 (Homo sapiens)
  odorant receptor agonist call: active

## C=CCc1ccc(OC)cc1
OR1A1 (Homo sapiens)
  odorant receptor agonist call: active

## CCCC(Br)C(=O)O (centres undefined)
OR1A1 (Homo sapiens)
  odorant receptor agonist call: inactive

## CCC1CCC(=O)O1 (centres undefined)
OR1A1 (Homo sapiens)
  odorant receptor agonist call: inactive

## CCCCCCC(Br)C(=O)O (centres undefined)
OR1A1 (Homo sapiens)
  odorant receptor agonist call: inactive

## CCOC(=O)Cc1ccccc1
OR1A1 (Homo sapiens)
  odorant receptor agonist call: active

## SCc1ccco1
OR1A1 (Homo sapiens)
  odorant receptor agonist call: inactive

## C=CCOC(=O)Cc1ccccc1
OR13G1 (Homo sapiens)
  odorant receptor agonist call: inactive
OR13H1 (Homo sapiens)
  odorant receptor agonist call: inactive
OR13J1 (Homo sapiens)
  odorant receptor agonist call: inactive
OR14A16 (Homo sapiens)
  odorant receptor agonist call: inactive
OR14A2 (Homo sapiens)
  odorant receptor agonist call: inactive
OR14C36 (Homo sapiens)
  odorant receptor agonist call: inactive
OR14I1 (Homo sapiens)
  odorant receptor agonist call: inactive
OR14J1 (Homo sapiens)
  odorant receptor agonist call: inactive
OR14K1 (Homo sapiens)
  odorant receptor agonist call: inactive
OR1A1 (Homo sapiens)
  odorant receptor agonist call: active

## C=CCc1ccccc1
OR1A1 (Homo sapiens)
  odorant receptor agonist call: inactive

## Cc1ccccc1O
OR1A1 (Homo sapiens)
  odorant receptor agonist call: inactive

## CSSC
OR1A1 (Homo sapiens)
  odorant receptor agonist call: inactive
